Only some compounds are listed: those with a hit (about 3.5% of all), similar ones and a draw of the others.
HTRA1 inhibitor – inhibitors of human serine peptidase HTRA1 | Q92743 | recombinant HTRA1, FP-rhodamine activity-based probe, fluorescence polarization | inhibition, % at 5.96 µM | hit rate 0.5% among 340,000; in the data active means inhibition above about 36%
TCR-CD3 inh – human TCR-CD3 binding inhibition; TAMRA-labeled TCR probe fluorescence, biochemical; inhibition, % at 9.4 µM; hit rate 0.37% among 360,000; AID 651800; in the data active means inhibition above about 19%;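 further: recombinant mutant TCR 2C K166C tagged with TAMRA read by polarization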
rCAG binder – molecules binding r(CAG) RNA repeats. r(CAG) RNA repeat, TO-PRO-1 dye displacement fluorescence. inhibition, % at 3 µM. hit rate 1.3% among 370,000;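 active means inhibition above the plate cutoff, the mean of all test compounds on that plate plus 3 SD, cut at about 35% in these data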;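 further: higher means more dye released from RNA so lower well fluorescence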
SIAE primary – blocks human sialic acid acetylesterase. hit rate 0.69% among 370,000. inhibition, % at 9.66 µM. SIAE FP-Rh probe binding, fluorescence polarization;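 active means inhibition above a cutoff: mean of compounds within the control limits plus 3 SD of those, cut at about 17% in these data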
PRMT1 inh – PRMT1 (human) inhibition, primary screen; Q99873; recombinant PRMT1, activity-based probe fluorescence polarization; inhibition, % at 2.79 µM; hit rate 1.3% among 370,000; AID 652257;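 active means inhibition above about 21% made by adding two undisclosed values, limit read from the data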
Target sequence (Q99873 whole entry, looked up): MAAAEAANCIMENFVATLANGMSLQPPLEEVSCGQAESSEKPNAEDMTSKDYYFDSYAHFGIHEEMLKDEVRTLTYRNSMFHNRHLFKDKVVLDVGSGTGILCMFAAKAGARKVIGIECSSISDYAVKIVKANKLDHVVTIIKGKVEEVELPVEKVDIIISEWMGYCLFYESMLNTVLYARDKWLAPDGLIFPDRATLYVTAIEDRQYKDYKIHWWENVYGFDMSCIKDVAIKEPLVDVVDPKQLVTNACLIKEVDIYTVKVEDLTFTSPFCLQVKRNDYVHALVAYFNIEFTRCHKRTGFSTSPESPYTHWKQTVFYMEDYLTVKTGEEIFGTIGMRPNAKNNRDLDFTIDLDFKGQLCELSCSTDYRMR
ABHD4 inh – ABHD4 (mouse) inhibition, primary FP screen; inhibition, % at 8.92 µM; hit rate 0.54% among 370,000; Q8VD66; purified mABHD4, FP-Rh probe fluorescence polarization;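 active means inhibition exceeding the mean over every tested compound plus 3 SD, cut at about 30% in these data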
Target sequence (Q8VD66 whole entry, looked up): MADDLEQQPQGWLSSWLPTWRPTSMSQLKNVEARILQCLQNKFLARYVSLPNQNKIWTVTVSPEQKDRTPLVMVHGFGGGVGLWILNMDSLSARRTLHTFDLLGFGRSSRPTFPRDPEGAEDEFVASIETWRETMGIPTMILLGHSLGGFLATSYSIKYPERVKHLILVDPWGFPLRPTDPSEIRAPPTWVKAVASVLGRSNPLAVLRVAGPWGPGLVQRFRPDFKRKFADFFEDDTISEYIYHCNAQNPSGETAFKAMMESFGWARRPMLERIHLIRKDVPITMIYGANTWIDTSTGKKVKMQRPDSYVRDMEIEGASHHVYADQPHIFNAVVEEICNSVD
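System: mouse ABHD4 enzyme, wild type / Medium: HEPES pH 7.0, NaCl, Pluronic buffer / Reagent: FP-Rh activity-based fluorescent probe / Control set: S159A mutant high control, sample median low control / Detection: fluorescence polarization with parallel and perpendicular emission, 525/598 nm / Schedule: 45 min + 60 min at 25 °C / Compound dosing: 8.92 µM, single dose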
rCAG bind conf – r(CAG) RNA repeat binding, confirmation | shares compounds with rCAG binder | hit rate 70% among 4,300 | inhibition, % at 3 µM | TO-PRO-1 dye displacement fluorescence;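 active means inhibition above a per-plate cutoff, the mean inhibition of sample wells plus 3 SD, cut at about 35% in these data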;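 further: loss of TO-PRO-1 fluorescence as compound displaces dye from 1x1 AA loop RNA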
DNA CAG counter – counter-screen for rCAG RNA binders: DNA CAG dye complex inhibitors; shares compounds with rCAG binder; d(CAG) DNA oligo TO-PRO-1 dye displacement, fluorescence; inhibition, % at 3 µM; hit rate 94% among 4,300;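 active means inhibition above its plate's cutoff, the mean test-well inhibition plus 3 SD, cut at about 4.8% in these data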;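 further: hits displace the dye from DNA and so lower well fluorescence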
dCAG dye DR – disrupts DNA CAG TO-PRO-1 complex in dose response | shares compounds with rCAG binder | DNA CAG/GTC duplex TO-PRO-1 dye displacement fluorescence | IC50, µM | hit rate 20% among 250 | AID 686960; in the data active means IC50 below about 10 µM
Each line names hits and unclear results; the compound was inactive in the other large screens (follow-up assays come after a bar, where shown).

O=C(O)CN1C(=O)/C(=C\c2cccc(OCc3ccc(F)cc3)c2)SC1=S	rCAG binder 80.8 | rCAG bind conf 79.6 | DNA CAG counter 44.4
COC(=O)[C@]1(C#N)CC(=O)N(c2ccccc2)[C@@H]1c1ccccc1	none (no result: HTRA1 inhibitor, TCR-CD3 inh)
CC(=O)c1cccc(S(=O)(=O)N2CCCC(c3nc4c(nnn4Cc4ccccc4Cl)c(=O)[nH]3)C2)c1 (stereo unspecified)	none
Cc1nc2ccc(S(=O)(=O)NCC(=O)NCc3ccc(F)cc3)cc2s1	none (no result: HTRA1 inhibitor, TCR-CD3 inh)
COc1ccc(-c2sc(C(=O)c3ccc(Cl)cc3Cl)cc2CC(=O)O)cc1	rCAG binder 54 | rCAG bind conf 56 | DNA CAG counter 17
N#Cc1c(N)n[nH]c1-c1cc2c([nH]1)CCCC2	none
O=C(O)c1cccc(CN2C(=O)c3ccccc3C2=O)c1	none
O=C(CSc1nnc(CNC(=O)c2ccco2)o1)Nc1ccccc1	none
CCOc1ccc(C(=O)/C=C/Nc2ccc(S(=O)(=O)Nc3onc(C)c3C)cc2)cc1	rCAG binder 42.0 | rCAG bind conf 63.9 | DNA CAG counter 24.9
COc1ccc(CN(C)S(=O)(=O)c2nnc(NC(=O)c3cccc(F)c3)s2)cc1OC	rCAG binder 56.6 | rCAG bind conf 60.1 | DNA CAG counter 23.6
C[C@@H]1C[C@H]2O[C@@H]2/C=C\C=C\C(=O)Cc2cc(O)cc(O)c2C(=O)O1	none (no result: HTRA1 inhibitor, TCR-CD3 inh)
Cc1ccc(-n2c(C)cc(C(=O)NS(=O)(=O)c3ccc(C)cc3)c2C)cc1	rCAG binder 40 | rCAG bind conf inactive | DNA CAG counter 9.7
O=C(O)Cn1cnc2c(oc3ccccc32)c1=O	none
Cc1ccc([C@@H]2CC=C(C(=O)O)[C@H](c3ccc(Br)cc3)N2S(=O)(=O)c2ccc(C)cc2)cc1	rCAG binder 82.3 | rCAG bind conf 83.8 | DNA CAG counter 49.8
C=C(C)/C=C1/C(Cc2ccccc2)N(CC2CC2)C(=N)N1C(=O)OCc1ccccc1 (stereo unspecified)	none (no result: HTRA1 inhibitor, TCR-CD3 inh)
Cc1cccc(C(=O)Nc2nnc(S(=O)(=O)N(C)Cc3ccco3)s2)c1	rCAG binder 36.5 | rCAG bind conf 37.4 | DNA CAG counter 13.5
Cc1cccc(NS(=O)(=O)c2nnc(NC(=O)c3ccc(Cl)cc3)s2)c1	rCAG binder 36.6 | rCAG bind conf inactive | DNA CAG counter 11.9
Cc1ccc(S(=O)(=O)NC(=O)C2(C)CCN2C(=O)Cc2ccc(-c3ccccc3)cc2)cc1 (stereo unspecified)	rCAG binder 58 (no result: HTRA1 inhibitor) | rCAG bind conf 53 | DNA CAG counter 15
O=C(Nc1ccc(Cl)cc1)OC1CCC12CCC(c1ccccc1)CC2 (stereo unspecified)	none (no result: HTRA1 inhibitor, TCR-CD3 inh)
C=CCn1c(SCCN2CCOCC2)nc2c1c(=O)[nH]c(=O)n2C	none
NC(=O)NC(=O)CC1S/C(=N/N=C/c2ccccc2)NC1=O (stereo unspecified)	none
CCOc1ccc(-c2ccc(NS(=O)(=O)c3cc([N+](=O)[O-])c(C)c([N+](=O)[O-])c3)cc2)nn1	rCAG binder 67.7 | rCAG bind conf 44.1 | DNA CAG counter 13.7
COc1ccc(/C=C2\CC3(OC(=O)c4ccc(F)cc4)CCCN2C3)cc1 (stereo unspecified)	none (no result: HTRA1 inhibitor, TCR-CD3 inh)
CC(C)(C)c1ccc(C(=O)NC(CC(=O)O)c2ccc(OC3CCCC3)cc2)cc1 (stereo unspecified)	rCAG binder 39.4 | rCAG bind conf 42.8 | DNA CAG counter 8.0
Oc1ccccc1C=Nc1cccc2ccccc12	none
COc1ccc2c(C(c3ccccc3O)C3CCCN3S(=O)(=O)c3ccc(C)cc3)cn(C)c2c1 (stereo unspecified)	none (no result: HTRA1 inhibitor, TCR-CD3 inh)
CSCC[C@H](NC(=O)c1cc2c([nH]c3ccccc32)c(-c2ccccc2)n1)C(=O)O	rCAG binder 55 | rCAG bind conf 50 | DNA CAG counter 14
CCOc1ccc(NC(=S)NNC(=O)c2cc(Br)ccc2Cl)cc1	rCAG binder 38 | rCAG bind conf inactive | DNA CAG counter 8.8
O=C1C(=Cc2cn(-c3ccccc3)nc2-c2ccc(OCc3ccc(Cl)cc3)cc2)SC(=S)N1CCS(=O)(=O)O	rCAG binder 68.3 (no result: HTRA1 inhibitor) | rCAG bind conf 58.4 | DNA CAG counter 42.6
C=CCN1C(=O)[C@@H](CC(=O)NCCCN2CCCC2=O)[C@]2(C(=O)OCC)CCCCC/C=C/12	none (no result: HTRA1 inhibitor, TCR-CD3 inh)
Cc1ccc(S(=O)(=O)/N=C2/NC(=O)/C(=C/c3ccccc3)S2)cc1	rCAG binder 84 | rCAG bind conf 71 | DNA CAG counter 30 | dCAG dye DR 4.9
Cc1cc(C)c(S(=O)(=O)Nc2nnc(C3CCCCC3)s2)c(C)c1	rCAG binder 72 | rCAG bind conf 59 | DNA CAG counter 25
O=C(O)CC/C(=C\c1ccc(Cl)c([N+](=O)[O-])c1)c1nc2ccccc2s1	rCAG binder 39 | rCAG bind conf 41 | DNA CAG counter 10
COc1ccc(Oc2c(Cl)cnn(-c3ccc(C(C)C)c(C)c3)c2=O)cc1	none (no result: HTRA1 inhibitor, TCR-CD3 inh, rCAG binder)
Fc1ccc(-c2n[nH]c(=S)n2N=Cc2ccc(-c3ccccc3)cc2)cc1	rCAG binder 43.9 (no result: HTRA1 inhibitor, TCR-CD3 inh) | rCAG bind conf 39.6 | DNA CAG counter 16.1
CCCCn1c(NC(=O)c2ccccc2Cl)c(C#N)c2nc3ccccc3nc21	rCAG binder 91 | rCAG bind conf 85 | DNA CAG counter 58
c1cncc(-c2nnc(-c3cccnc3)nn2)c1	none
Cc1noc(NS(=O)(=O)c2ccc(N/C=C\C(=O)c3ccc(Br)cc3)cc2)c1C	rCAG binder 74.6 | rCAG bind conf 74.0 | DNA CAG counter 38.8
Cc1nn(CCC(=O)NNC(=O)Nc2ccc(F)cc2)c(C)c1[N+](=O)[O-]	none (no result: HTRA1 inhibitor, TCR-CD3 inh)
Oc1c(Br)cc(Br)cc1/C=N/n1c(-c2ccccc2)n[nH]c1=S	none
CN(C)/C=C/C(=O)c1ccc([N+](=O)[O-])c(CS(=O)(=O)c2ccccc2)c1	rCAG binder 35 | rCAG bind conf inactive | DNA CAG counter inactive
COC(=O)c1sc(-c2ccc(Cl)cc2)cc1NC(=O)/C=C/C(=O)O	none

Bioassay records: PubChem, The Scripps Research Institute Molecular Screening Center
